What was measured:
Hela cells [1] = assay: Cell viability assay; assay type: cell-based; settings: 24 h
How it was run: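 MTT assay: HeLa cells at 4.5×10^3 cells/well were allowed to adhere for 24 h, then exposed to gradient concentrations for 24, 48 or 72 h, with 0.1% DMSO as negative control. MTT was added for 3.5 h at 37°C, and formazan was dissolved in DMSO and read at 490 nm. Inhibition rate = [1 − (ODsample − ODblank)/(ODcontrol − ODblank)] × 100%. Mean ± SD, ≥3 independent experiments.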

Hela cells [2] = assay: Wound healing assay; assay type: cell-based; settings: 24 h, serum-free DMEM
How it was run: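 Scratch assay: a confluent HeLa monolayer (9×10^5 cells/well, 6-well plates) was scraped with a 200 µL pipette tip and washed twice with PBS. Treatments were added in serum-free DMEM and plates kept at 37°C, 5% CO2. Wound closure was imaged by microscope at 0 and 24 h.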

Hela cells [3] = assay: Cell apoptosis detection; assay type: cell-based; settings: 24 h
Hela cells [4] = assay: Cell cycle assay; assay type: cell-based; settings: 24 h
How it was run: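 HeLa cells (DMEM, 10% FBS) were seeded at 5.5×10^5 cells/well in 6-well plates and treated in DMEM for 24 h. Collected cells were fixed by dropwise 70% ethanol and held at −20°C for 24 h. They were washed twice in chilled PBS, stained with PI buffer for 30 min at room temperature in the dark, and analysed by flow cytometry. Mean ± SD, ≥3 independent experiments.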

[5] = system: Hela cells xenograft tumor; assay: In vivo anti-tumor effect, subcutaneous xenograft model using Hela cells; set-up: species or system nude mice; settings: for Body weight of nude mice during treatment: CU, CA7, CA7-LP 50 mg/kg, DDP-INJ 3.5 mg/kg, i.p. every 2 days for 14 days; for Tumor cell infiltration in kidneys and livers (H&E): after treatment
How it was run: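 Female BALB/c immunodeficient mice (4 w, 15–16 g) received 3.5×10^7 HeLa cells in 100 µL PBS s.c. near the right scapula. At ~100 mm³, mice were randomised into five groups (n = 5): saline, test articles at 50 mg/kg, or cisplatin injection at 3.5 mg/kg. Dosing was i.p. every 2 days for 14 days. Tumour volume (V = 1/2·ab²) and body weight were tracked; tumours were then weighed and organs formalin-fixed for H&E, with tumour Ki67 immunohistochemistry.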

[6] = 50 mg/kg intraperitoneally every 2 days for 14 days

SMILES | Maximum inhibition rate (Hela cells [1]) [%] | Migration rate (Hela cells [2]) [%] | Total apoptosis rate (Hela cells [3]; 2.5 μM) [%] | Total apoptosis rate (Hela cells [3]; 5 μM) [%] | Total apoptosis rate (Hela cells [3]; 10 μM) [%] | Proportion of the G2/M phase (Hela cells [4]; 2.5 μM) [%] | Proportion of the G2/M phase (Hela cells [4]; 5 μM) [%] | Proportion of the G2/M phase (Hela cells [4]; 10 μM) [%] | Tumor inhibition rate [5, 6] [%] | Tumor weight [5, 6] [g] | Body weight of nude mice during treatment [5] | Tumor cell infiltration in kidneys and livers (H&E) [5] | Change of cell cycle distribution (Hela cells [4]) | Mortality of nude mice ([5]; DDP-INJ 3.5 mg/kg i.p., as the number of administrations increased)
COc1cc(/C=C/C(=O)CC(=O)/C=C/c2ccc(O)c(OC)c2)ccc1O [CU, Curcumin] | 5.77 ± 2.40 | 42.12 ± 3.06 | 7.29 ± 1.64 | 11.64 ± 3.19 | 17.60 ± 3.39 | 17.84 ± 1.07 | 20.46 ± 2.44 | 22.78 ± 3.60 | 28.58 ± 8.04 | 0.49 ± 0.06 | remained stable | present in small amounts |  | 
N.N.[Cl][Pt][Cl] [DDP-INJ, Cisplatin] |  |  | 11.57 ± 1.16 | 23.73 ± 2.30 | 32.17 ± 3.68 |  |  |  |  |  | notable decrease in body weight | absent | increase in the S phase and a decrease in G2/M phase | some mice dying
